Experimental data reported in ChEMBL document CHEMBL3351225, “Design, synthesis, and structure-activity and structure-pharmacokinetic relationship studies of novel [6,6,5] tricyclic fused oxazolidinones leading to the discovery of a potent, selective, and orally bioavailable FXa inhibitor” (J Med Chem, 2014).

Assays:
Coagulation factor VII = biological target: T1, Coagulation factor VII (Homo sapiens, UniProt P08709); experiment: Inhibition of human factor 7a using S-2366 chromogenic substrate
T1 sequence (P08709 whole entry): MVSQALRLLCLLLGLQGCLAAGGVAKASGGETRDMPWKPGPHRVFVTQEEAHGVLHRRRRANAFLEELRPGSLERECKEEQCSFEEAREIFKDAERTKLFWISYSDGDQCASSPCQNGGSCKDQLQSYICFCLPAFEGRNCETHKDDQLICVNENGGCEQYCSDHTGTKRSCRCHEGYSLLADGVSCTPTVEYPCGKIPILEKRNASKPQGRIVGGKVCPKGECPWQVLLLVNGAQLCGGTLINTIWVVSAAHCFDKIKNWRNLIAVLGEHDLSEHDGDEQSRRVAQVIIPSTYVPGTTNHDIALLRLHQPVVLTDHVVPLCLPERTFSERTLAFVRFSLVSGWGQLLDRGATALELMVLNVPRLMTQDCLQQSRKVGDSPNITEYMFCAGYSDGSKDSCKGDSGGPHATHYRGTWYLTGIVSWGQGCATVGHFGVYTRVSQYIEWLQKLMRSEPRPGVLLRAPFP
Outline: (§1)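 Human enzyme and inhibitor were premixed and preincubated, then the chromogenic substrate was added. Substrate levels: 300 μM S-2765 (FXa, trypsin); 200 μM S-2366 (FIIa); 2 mM S-2366 (FVIIa, FXIa). pNA release was monitored continuously at 405 nm for 20 min at 37 °C. IC50 was obtained by nonlinear regression.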

Trypsin = Trypsin (Homo sapiens, UniProt P07477+P07478+P35030); experiment: Inhibition of human trypsin using N-Z-D-Arg-Gly-Arg-pNA, S-2765 chromogenic substrate; assay type: protein assay; outline: as §1
Coagulation factor XI = Coagulation factor XI (Homo sapiens, UniProt P03951); experiment: Inhibition of human factor 11a using S-2366 chromogenic substrate; outline: as §1
Chain of Coagulation factor XI (P03951 19-387 limits assumed): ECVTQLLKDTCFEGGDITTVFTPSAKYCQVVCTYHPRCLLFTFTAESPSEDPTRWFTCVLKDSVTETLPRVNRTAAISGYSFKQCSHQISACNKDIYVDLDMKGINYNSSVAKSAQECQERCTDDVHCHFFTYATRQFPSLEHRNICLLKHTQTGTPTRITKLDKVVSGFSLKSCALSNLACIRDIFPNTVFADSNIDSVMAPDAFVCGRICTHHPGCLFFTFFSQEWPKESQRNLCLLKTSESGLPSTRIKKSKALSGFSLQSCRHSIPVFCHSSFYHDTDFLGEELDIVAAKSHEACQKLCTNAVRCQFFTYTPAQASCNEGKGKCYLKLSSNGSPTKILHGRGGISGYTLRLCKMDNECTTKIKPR
Chain of Coagulation factor XI (P03951 388-625 limits assumed): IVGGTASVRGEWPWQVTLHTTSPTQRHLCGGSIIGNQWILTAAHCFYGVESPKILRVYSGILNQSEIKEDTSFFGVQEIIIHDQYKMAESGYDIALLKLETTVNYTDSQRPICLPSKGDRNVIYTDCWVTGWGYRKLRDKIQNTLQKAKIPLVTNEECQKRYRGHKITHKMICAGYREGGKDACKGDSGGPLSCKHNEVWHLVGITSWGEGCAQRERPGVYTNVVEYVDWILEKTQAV

Plasma [1] = experiment: Anticoagulant activity in citrated rabbit plasma assessed as drug concentration required to double plasma clotting time preincubated for 10 mins at 37 degC by coagulometry; assay type: functional, Oryctolagus cuniculus
Outline: (§2)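 Test compound or DMSO added to citrated rabbit plasma (3.8% sodium citrate, 10:90 v/v) and preincubated 10 min at 37 °C. PT and aPTT clotting times measured on a coagulometer with commercial kits. Activity expressed as the concentration needed to double plasma clotting time (CT2, μM).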

Plasma [2] = experiment: Anticoagulant activity in citrated rabbit plasma assessed as activated partial thromboplastin time preincubated for 10 mins at 37 degC by coagulometry; assay type: functional, Oryctolagus cuniculus; outline: as §2
[3] = AUC (0 to infinity) in Sprague-Dawley rat at 3 mg/kg, iv; assay type: ADME, organism-based; design: time infinity, dose 3 mg/kg, route intravenous; conditions: plasma
Outline: (§3)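 Male Sprague-Dawley rats, 200−220 g, four per group. Vehicle was 5% DMSO + 5% Tween-80 in 90% saline. The reference drug was given in 10% DMSO + 10% Tween-80 + 80% PEG400 (40% solution in saline). Serial retrobulbar vein samples were quantified by LC-MS. Parameters came from noncompartmental analysis of mean plasma concentrations.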

[4] = Plasma clearance in Sprague-Dawley rat at 3 mg/kg, iv; assay type: ADME, organism-based; design: dose 3 mg/kg, route intravenous; outline: as §3
[5] = Cmax in Beagle dog at 1 mg/kg, po; assay type: ADME, organism-based, Canis lupus familiaris; design: dose 1 mg/kg, route oral; conditions: in vivo
Outline: (§4)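 Male dogs, three per group. Dosed orally at 1 mg/kg or by intravenous infusion at 0.5 mg/kg. Vehicle was 5% DMSO + 5% Tween-80 in 90% saline, or 10% DMSO + 10% Tween-80 + 80% PEG400 for the reference drug. Foreleg blood samples were quantified by LC-MS. Parameters came from noncompartmental analysis of mean plasma concentrations.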

[6] = Elimination half life in Beagle dog at 1 mg/kg, po; assay type: ADME, organism-based, Canis lupus familiaris; design: dose 1 mg/kg, route oral; conditions: in vivo; outline: as §4
[7] = Elimination half life in Beagle dog at 0.5 mg/kg, iv; assay type: ADME, organism-based, Canis lupus familiaris; design: dose 0.5 mg/kg, route intravenous; conditions: in vivo; outline: as §4
[8] = AUC (0 to infinity) in Beagle dog at 1 mg/kg, po; assay type: ADME, organism-based, Canis lupus familiaris; design: time infinity, dose 1 mg/kg, route oral; conditions: plasma; outline: as §4
[9] = AUC (0 to infinity) in Beagle dog at 0.5 mg/kg, iv; assay type: ADME, organism-based, Canis lupus familiaris; design: time infinity, dose 0.5 mg/kg, route intravenous; conditions: plasma; outline: as §4
Rattus norvegicus [10] = experiment: Antithrombotic activity in rat model of FeCl3-induced venous thrombosis assessed as reduction in thrombus formation dosed orally 60 mins before thrombus formation; conditions: po
Rattus norvegicus [11] = experiment: Antithrombotic activity in rat model of arteriovenous shunt-induced thrombosis assessed as reduction in thrombus formation dosed orally 60 mins before shunt opening; conditions: po
Cytochrome P450 1A2 = biological target: T2, Cytochrome P450 1A2 (Homo sapiens, UniProt P05177); experiment: Inhibition of CYP1A2 (unknown origin); assay type: ADME
T2 sequence (P05177 whole entry): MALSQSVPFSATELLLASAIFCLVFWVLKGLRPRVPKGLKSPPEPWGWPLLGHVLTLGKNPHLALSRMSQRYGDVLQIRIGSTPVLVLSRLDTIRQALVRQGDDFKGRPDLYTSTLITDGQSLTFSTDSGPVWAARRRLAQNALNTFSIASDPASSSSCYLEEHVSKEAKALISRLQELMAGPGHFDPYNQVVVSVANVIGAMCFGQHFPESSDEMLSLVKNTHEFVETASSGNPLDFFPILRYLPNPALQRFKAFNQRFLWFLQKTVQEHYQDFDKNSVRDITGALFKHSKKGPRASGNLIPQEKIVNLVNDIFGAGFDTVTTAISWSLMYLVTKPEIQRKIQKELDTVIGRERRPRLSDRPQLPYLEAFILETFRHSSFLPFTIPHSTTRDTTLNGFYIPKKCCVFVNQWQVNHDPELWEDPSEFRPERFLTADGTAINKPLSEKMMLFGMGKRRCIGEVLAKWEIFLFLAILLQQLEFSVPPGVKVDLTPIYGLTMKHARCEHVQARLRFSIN

Cytochrome P450 2C8 = biological target: T3, Cytochrome P450 2C8 (Homo sapiens, UniProt P10632); experiment: Inhibition of CYP2C8 (unknown origin); assay type: ADME
T3 sequence (P10632 whole entry): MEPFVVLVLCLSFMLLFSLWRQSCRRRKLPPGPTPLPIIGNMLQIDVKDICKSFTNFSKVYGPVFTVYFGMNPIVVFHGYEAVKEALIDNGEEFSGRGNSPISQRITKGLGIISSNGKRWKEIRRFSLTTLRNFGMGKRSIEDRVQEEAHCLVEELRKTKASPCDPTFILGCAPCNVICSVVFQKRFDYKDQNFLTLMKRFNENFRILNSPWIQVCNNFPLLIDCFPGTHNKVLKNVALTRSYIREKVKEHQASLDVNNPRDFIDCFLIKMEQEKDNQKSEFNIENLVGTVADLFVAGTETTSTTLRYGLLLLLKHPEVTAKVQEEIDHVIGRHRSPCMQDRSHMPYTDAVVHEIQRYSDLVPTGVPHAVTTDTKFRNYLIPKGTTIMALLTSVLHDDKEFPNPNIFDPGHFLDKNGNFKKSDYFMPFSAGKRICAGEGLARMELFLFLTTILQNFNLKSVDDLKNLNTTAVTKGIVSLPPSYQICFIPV

Rattus norvegicus [12] = experiment: Toxicity in rat assessed as induction of food intake changes at 50 mg/kg, po dosed once daily for 2 weeks; assay type: organism-based; design: dose 50 mg/kg, route oral; conditions: in vivo, 336 h
Outline: (§5)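 Subacute toxicity in rats: oral dosing once daily for 2 weeks at 50 mg/kg (medium) or 100 mg/kg (high). Behavior, body weight, food intake, organ coefficients and survival rate were monitored.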

Rattus norvegicus [13] = experiment: Toxicity in rat assessed as induction of body weight changes at 100 mg/kg, po dosed once daily for 2 weeks; assay type: organism-based; design: dose 100 mg/kg, route oral; conditions: in vivo, 336 h; outline: as §5

With `O=C(NC[C@@H]1OC(=O)N2c3ccc(N4CCOCC4=O)cc3OC[C@@H]12)c1ccc(Cl)s1` the IC50 (Coagulation factor VII) was over 100 µM, the IC50 (Trypsin) was over 100 µM and the IC50 (Coagulation factor XI) was over 100 µM. For the same compound, the Activity (Plasma [1]) was 0.18 µM, the 2aPTT (Plasma [2]) was 0.14 µM and the AUC(0-inf) [3] was 15300 ng·h/mL. The clearance [4] was 3.35 mL/min/kg, the Cmax [5] was 530 ng/mL and the half-life [6] was 2 h. For the same compound, the half-life [7] was 3.1 h, the AUC(0-inf) [8] was 1530 ng·h/mL and the AUC(0-inf) [9] was 1320 ng·h/mL. The ED50 (Rattus norvegicus [10]) was 5.63 mg/kg, the ED50 (Rattus norvegicus [11]) was 5.28 mg/kg and the IC50 (Cytochrome P450 1A2) was over 200 µM. The IC50 (Cytochrome P450 2C8) was 99.7 µM, the Activity (Rattus norvegicus [12]) was “Non-toxic” and the Activity (Rattus norvegicus [13]) was “Non-toxic”.
